Data from ChEMBL document CHEMBL3407373, “Design, synthesis and evaluation of a novel class of glucosamine mimetic peptides containing 1,3-dioxane” (2015).
Counter-ions that a name gives are not always drawn.

Tested on: Mus musculus
Assay: Antiinflammatory activity against ICR mouse ear edema model assessed as inhibition of xylene-induced edema at 100 mg/kg, po administered 30 mins prior to xylene challenge measured after 2 hrs relative to vehicle-treated control
Type: functional
Procedure, shortened: (§1)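 Male ICR mice (18-20 g), 12/12 h light/dark, free food and water, acclimated 1 day; groups of twelve. Test agents were given by oral gavage as suspensions in 0.5% CMC, with CMC alone as vehicle control, 30 min before xylene was applied to both surfaces of the right ear; the left ear served as control. At 2 h, mice were decapitated and 8.0 mm ear biopsies were punched and weighed; edema = right minus left weight.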

Compound | inhibition in vivo at 100 mg/kg [%]
CC(=O)Oc1ccccc1C(=O)O [ASPIRIN] | 89.5

Tested on: Mus musculus
Assay: Antiinflammatory activity against ICR mouse ear edema model assessed as inhibition of xylene-induced edema at 1 umol/kg, po administered 30 mins prior to xylene challenge measured after 2 hrs relative to vehicle-treated control
Type: functional
Procedure, shortened: as §1

Compound | inhibition in vivo at 1 µmol/kg [%]
CC[C@H](C)[C@H](NCCC1OCC(C)(C)CO1)C(=O)N[C@H]1C(O)O[C@H](CO)[C@@H](O)[C@@H]1O (some centres not stated) | 70.8

Tested on: Mus musculus
Assay: Antiinflammatory activity against ICR mouse ear edema model assessed as inhibition of xylene-induced edema at 0.1 umol/kg, po administered 30 mins prior to xylene challenge measured after 2 hrs relative to vehicle-treated control
Type: functional
Procedure, shortened: as §1

Compound | inhibition in vivo at 0.1 µmol/kg [%]
CC[C@H](C)[C@H](NCCC1OCC(C)(C)CO1)C(=O)N[C@H]1C(O)O[C@H](CO)[C@@H](O)[C@@H]1O (some centres not stated) | 44.3

Tested on: Mus musculus
Assay: Antiinflammatory activity against ICR mouse ear edema model assessed as inhibition of xylene-induced edema at 10 umol/kg, po administered 30 mins prior to xylene challenge measured after 2 hrs relative to vehicle-treated control
Type: functional
Procedure, shortened: as §1

Compound | inhibition in vivo at 10 µmol/kg [%]
CC[C@H](C)[C@H](NCCC1OCC(C)(C)CO1)C(=O)N[C@H]1[C@@H](OCc2ccccc2)O[C@H](COCc2ccccc2)[C@@H](OCc2ccccc2)[C@@H]1OCc1ccccc1 | 81.6
CC1(C)COC(CCN[C@@H](Cc2ccccc2)C(=O)N[C@H]2[C@@H](OCc3ccccc3)O[C@H](COCc3ccccc3)[C@@H](OCc3ccccc3)[C@@H]2OCc2ccccc2)OC1 | 87.1
CC(C)[C@H](NCCC1OCC(C)(C)CO1)C(=O)N[C@H]1[C@@H](OCc2ccccc2)O[C@H](COCc2ccccc2)[C@@H](OCc2ccccc2)[C@@H]1OCc1ccccc1 | 86.2
C[C@H](NCCC1OCC(C)(C)CO1)C(=O)N[C@H]1[C@@H](OCc2ccccc2)O[C@H](COCc2ccccc2)[C@@H](OCc2ccccc2)[C@@H]1OCc1ccccc1 | 90.3
CC1(C)COC(CCN[C@@H](Cc2c[nH]c3ccccc23)C(=O)N[C@H]2[C@@H](OCc3ccccc3)O[C@H](COCc3ccccc3)[C@@H](OCc3ccccc3)[C@@H]2OCc2ccccc2)OC1 | 80.1
CC(C)C[C@H](NCCC1OCC(C)(C)CO1)C(=O)N[C@H]1[C@@H](OCc2ccccc2)O[C@H](COCc2ccccc2)[C@@H](OCc2ccccc2)[C@@H]1OCc1ccccc1 | 76.7
CC[C@H](C)[C@H](NCCC1OCC(C)(C)CO1)C(=O)N[C@H]1[C@@H](OC(C)=O)O[C@H](COC(C)=O)[C@@H](OC(C)=O)[C@@H]1OC(C)=O | 79.8
CC(=O)OC[C@H]1O[C@H](OC(C)=O)[C@H](NC(=O)[C@H](Cc2ccccc2)NCCC2OCC(C)(C)CO2)[C@@H](OC(C)=O)[C@@H]1OC(C)=O | 86.8
CC(=O)OC[C@H]1O[C@H](OC(C)=O)[C@H](NC(=O)[C@@H](NCCC2OCC(C)(C)CO2)C(C)C)[C@@H](OC(C)=O)[C@@H]1OC(C)=O | 70.6
CC(=O)OC[C@H]1O[C@H](OC(C)=O)[C@H](NC(=O)[C@H](C)NCCC2OCC(C)(C)CO2)[C@@H](OC(C)=O)[C@@H]1OC(C)=O | 84.2
CC(=O)OC[C@H]1O[C@H](OC(C)=O)[C@H](NC(=O)[C@H](Cc2c[nH]c3ccccc23)NCCC2OCC(C)(C)CO2)[C@@H](OC(C)=O)[C@@H]1OC(C)=O | 80.7
CC(=O)OC[C@H]1O[C@H](OC(C)=O)[C@H](NC(=O)[C@H](CC(C)C)NCCC2OCC(C)(C)CO2)[C@@H](OC(C)=O)[C@@H]1OC(C)=O | 86.6
CC[C@H](C)[C@H](NCCC1OCC(C)(C)CO1)C(=O)N[C@H]1C(O)O[C@H](CO)[C@@H](O)[C@@H]1O (some centres not stated) | 88.7
CC1(C)COC(CCN[C@@H](Cc2ccccc2)C(=O)N[C@H]2C(O)O[C@H](CO)[C@@H](O)[C@@H]2O)OC1 (some centres not stated) | 81.9
CC(C)[C@H](NCCC1OCC(C)(C)CO1)C(=O)N[C@H]1C(O)O[C@H](CO)[C@@H](O)[C@@H]1O (some centres not stated) | 85.1
C[C@H](NCCC1OCC(C)(C)CO1)C(=O)N[C@H]1C(O)O[C@H](CO)[C@@H](O)[C@@H]1O (some centres not stated) | 86.8
CC1(C)COC(CCN[C@@H](Cc2c[nH]c3ccccc23)C(=O)N[C@H]2C(O)O[C@H](CO)[C@@H](O)[C@@H]2O)OC1 (some centres not stated) | 80.3
CC(C)C[C@H](NCCC1OCC(C)(C)CO1)C(=O)N[C@H]1C(O)O[C@H](CO)[C@@H](O)[C@@H]1O (some centres not stated) | 81.8
N[C@H]1C(O)O[C@H](CO)[C@@H](O)[C@@H]1O (some centres not stated) [GLUCOSAMINE HYDROCHLORIDE] | 64.3
